# Compound activity: PubChem, several laboratories
# Many of the other results were omitted from the sample, so hits are more common in it than they were.
# MDM2 E3 inh = Mdm2 E3 ligase (human) inhibition; signal enhancement, % at 5 µM; 210,000 compounds, 0.11% hits; cell-based MDM2 ubiquitination luciferase reporter, 2 h; 0 = plate control, 100 = twice control, blank-subtracted; Q00987; AID 1230;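 active means signal enhancement of 30% or more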;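 further: luminescence tracks abundance of the self-degrading MDM2-luciferase fusion protein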
#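 test system = mammalian cells stably expressing self-ubiquitinating, self-degrading MDM2 E3–luciferase fusion | quantity = 2000 cells/well | incubation = cell settling 4 h, compound treatment 2 h, both 37 °C | signal = luminescence with SteadyLite reagent, 15 min at room temperature | evaluation = % enhancement relative to plate controls after blank subtraction | benchmarks = plate controls and plate blanks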
# S1P3 antagonist = S1P3 (human) receptor antagonism; CHO S1P3 NFAT-BLA reporter, FRET fluorescence, antagonist mode; inhibition, % at 4.98 µM; Q99500; AID 485; 170,000 compounds, 0.27% hits;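 active means inhibition above the plate cutoff, the mean inhibition of test wells on that plate plus 3 SD, cut at about 28% in these data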;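 further: cells challenged with S1P at its EC80 of 0.8 µM; blue over green emission ratio from cleaved BLA substrate after 4 h stimulation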
# Target sequence (Q99500 whole entry, looked up): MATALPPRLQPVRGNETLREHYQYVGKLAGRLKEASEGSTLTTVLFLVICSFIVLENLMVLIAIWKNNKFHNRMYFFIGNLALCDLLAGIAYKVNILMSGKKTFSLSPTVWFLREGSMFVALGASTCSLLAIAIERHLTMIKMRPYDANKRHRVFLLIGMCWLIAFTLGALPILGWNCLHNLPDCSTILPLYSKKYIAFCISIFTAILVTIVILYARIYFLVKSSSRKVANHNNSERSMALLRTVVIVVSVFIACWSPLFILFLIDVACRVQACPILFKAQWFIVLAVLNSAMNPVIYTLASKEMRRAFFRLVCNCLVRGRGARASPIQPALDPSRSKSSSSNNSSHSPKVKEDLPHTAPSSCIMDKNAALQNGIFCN
# S1P4 antag = blocks the human S1P4 receptor; inhibition, % at 4.98 µM; 220,000 compounds, 0.26% hits; S1P4-expressing cells, antagonist mode, reporter read-out; in the data active means inhibition above about 29%
# S1P4 agonist = agonists of human S1P4 receptor. activation, % at 4.98 µM. S1P4-expressing cell line, agonist reporter assay. 220,000 compounds, 0.35% hits. AID 1509; in the data active means activation above about 11%
# L major viab = reduces viability of Leishmania major promastigotes | resazurin fluorescence viability | inhibition, % at 10 µM | 200,000 compounds, 9% hits | AID 1063; in the data active means inhibition above about 50%;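 further: promastigotes grown with compound for 44 hours at 28 °C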
# Hits are given with their value; - = inactive; . = no result shown.
SMILES,MDM2 E3 inh,S1P3 antagonist,S1P4 antag,S1P4 agonist,L major viab
COc1ccccc1CN(Cc1cc2cc(C)ccc2[nH]c1=O)Cc1nnnn1Cc1ccco1,-,-,-,-,60.9
O=C(Cc1ccccc1)N/N=C/c1cc(Br)cc(Cl)c1O,-,-,-,-,82.4
Cc1nn(-c2ccccc2)c(/N=C/c2ccc(O)cc2)c1-c1ccccc1,-,-,-,-,52.4
Cc1cc(OCCN2CCCC2)ccc1[N+](=O)[O-],-,-,-,-,-
O=C(Nc1ccccc1)C1=C[C@@H](C2CC2)C[C@@H](OCCCCO)O1,.,-,-,-,-
Cc1ccc(S(=O)(=O)/C(C#N)=C/c2c(N3CCN(C)CC3)nc3c(C)cccn3c2=O)cc1,-,.,-,-,-
NC(=O)CCC(NC(=O)c1ccc(Cl)cc1)C(=O)O (stereo unspecified),.,-,-,-,-
O=C(CCl)NN1C(=O)NC2(CCCCC2)C1=O,-,-,-,-,-
Cc1ccc(C)c(N2CCN(c3nnnn3-c3ccccc3)CC2)c1,-,.,-,-,63.5
Cc1cccc(C(C)(C)C)c1OCCn1ccnc1,-,-,-,-,99
N=c1c2c3c(sc2ncn1Cc1ccccc1)CCCC3,-,-,-,-,92
CCCCCCCC[n+]1cccc2c3ccccc3ccc21,-,-,-,-,101
COc1ccc(-c2cc(C#N)nc(N3CCNCC3)n2)cc1,-,.,-,-,100.5
Cc1nc2ccc(NC(=O)c3ccc(Cl)s3)cc2s1,-,56,-,-,-
Cc1ccc(C)c(OCCCN2CCCC2)c1,-,-,-,-,98
Cc1cc(C(=O)COC(=O)CC2Sc3ccccc3NC2=O)c(C)n1-c1ccccc1 (stereo unspecified),.,-,-,-,-
CCN(CCCNC(=O)COc1cc(=O)n(CC)c2ccccc12)Cc1ccccc1,-,-,-,-,-
C/C(=N/NC(=O)Nc1ccccc1)c1ccc(C)cc1,-,-,-,-,50.7
Cc1nnc(SCC(=O)Nc2nccs2)n(N)c1=O,-,-,-,-,-
COc1cnc(-c2ccccn2)nc1Oc1ccccc1Cl,-,.,-,-,-
CNC(=O)Cn1nc(-c2ccc(C)c(S(=O)(=O)N(C)C)c2)c2ccccc2c1=O,-,.,-,-,-
O=S(=O)(c1ccc(NC(=S)NCc2ccco2)cc1)N1CCCC1,-,-,-,-,51.7
Cc1cccc2cc(CN(CCN(C)C)C(=S)Nc3ccccc3)c(=O)[nH]c12,-,-,-,-,79
COc1ccccc1-n1cnnc1SCC(=O)c1c[nH]c2ccccc12,-,-,-,-,-
COC(=O)C1=C(C)N(C)C(C)=C(C(=O)OC)C1c1ccccc1C,-,-,-,-,-
SMILES,MDM2 E3 inh,S1P3 antagonist,S1P4 antag,S1P4 agonist,L major viab
Cc1ccc(C)n1NC(=O)c1cccc(Cl)c1,-,.,-,-,92.4
CCOC(=O)c1oc2ccc(/C=N/O)c(Cl)c2c1C,-,-,-,-,-
Cc1ccc(-n2nc(C)c(=O)c(-c3ccccc3)c2NC(=O)c2cccs2)cc1,-,-,-,-,.
S=c1sc2c(N3CCN(Cc4ccccc4)CC3)ncnc2n1-c1ccccc1,-,.,-,-,-
Cc1cc(C)n2c(Br)c(CSc3nc4ccccc4s3)nc2n1,-,-,-,-,-
COc1cc(N/N=C/c2ccc(N(C)C)cc2)ncn1,-,-,-,-,-
Cc1sc(NC(=O)Cc2ccc3c(c2)OCO3)nc1-c1ccc2c(c1)CCN2C(=O)c1ccccc1F,-,-,-,-,98.9
COc1cc(C(=S)N2CCCC2)ccc1O,-,-,-,-,-
COc1ccccc1-n1cnc2cc(NCc3cccs3)ccc21,-,.,-,-,96
CC(C)(C)c1ccccc1OCCCCN1CCCC1,-,.,-,-,99.0
Cc1nn(-c2ccccc2)c(C)c1/C=C/C(=O)OCC(=O)NC1CCS(=O)(=O)C1 (stereo unspecified),-,-,-,-,-
COc1cccc(CC2(CO)CCN(Cc3cnc(N4CCOCC4)s3)CC2)c1,-,-,-,-,-
CC(C(=O)Nc1ccc2c(c1)OCO2)N(c1ccc(Cl)cc1)S(C)(=O)=O (stereo unspecified),-,-,-,-,97
CC1Cc2ccccc2N1CC(=O)NC(=O)NCc1ccccc1 (stereo unspecified),-,-,-,-,63
c1cncc(Nc2nc(-c3cccs3)cs2)c1,-,-,-,-,-
Oc1c(C(Nc2ccccn2)c2cccnc2)cc(Cl)c2cccnc12 (stereo unspecified),-,-,-,-,94
